Here are results for 16 compounds from PubChem BioAssay.

Assay [1] can be described thus: Her2 expression decrease, cell viability multiplex – SKBR3 breast tumor cells, AlphaScreen, ATP viability, primary screen (AID 461;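 active = Her2 level under about 52% in both replicate screens, with viability over 70% of control, limit read from the data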;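 as to Her2 level: lower value means less Her2 protein in the cells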;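 as to viability: percent of carrier control wells set as 100% viability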). Conditions: SKBR3 Her2 protein level, 18-24 h, measured here: SKBR3 viability, ATP luminescence, at 10 µM. Background: Bead proximity is the source of the signal in Alpha formats.
The target of assay [2] is Receptor tyrosine-protein kinase erbB-2 (Homo sapiens) (UniProt P04626). The description is as above. Conditions: 18-24 h, at 10 µM, stronger effect = lower value.
Receptor tyrosine-protein kinase erbB-2 (Homo sapiens), sequence (P04626 whole entry, looked up): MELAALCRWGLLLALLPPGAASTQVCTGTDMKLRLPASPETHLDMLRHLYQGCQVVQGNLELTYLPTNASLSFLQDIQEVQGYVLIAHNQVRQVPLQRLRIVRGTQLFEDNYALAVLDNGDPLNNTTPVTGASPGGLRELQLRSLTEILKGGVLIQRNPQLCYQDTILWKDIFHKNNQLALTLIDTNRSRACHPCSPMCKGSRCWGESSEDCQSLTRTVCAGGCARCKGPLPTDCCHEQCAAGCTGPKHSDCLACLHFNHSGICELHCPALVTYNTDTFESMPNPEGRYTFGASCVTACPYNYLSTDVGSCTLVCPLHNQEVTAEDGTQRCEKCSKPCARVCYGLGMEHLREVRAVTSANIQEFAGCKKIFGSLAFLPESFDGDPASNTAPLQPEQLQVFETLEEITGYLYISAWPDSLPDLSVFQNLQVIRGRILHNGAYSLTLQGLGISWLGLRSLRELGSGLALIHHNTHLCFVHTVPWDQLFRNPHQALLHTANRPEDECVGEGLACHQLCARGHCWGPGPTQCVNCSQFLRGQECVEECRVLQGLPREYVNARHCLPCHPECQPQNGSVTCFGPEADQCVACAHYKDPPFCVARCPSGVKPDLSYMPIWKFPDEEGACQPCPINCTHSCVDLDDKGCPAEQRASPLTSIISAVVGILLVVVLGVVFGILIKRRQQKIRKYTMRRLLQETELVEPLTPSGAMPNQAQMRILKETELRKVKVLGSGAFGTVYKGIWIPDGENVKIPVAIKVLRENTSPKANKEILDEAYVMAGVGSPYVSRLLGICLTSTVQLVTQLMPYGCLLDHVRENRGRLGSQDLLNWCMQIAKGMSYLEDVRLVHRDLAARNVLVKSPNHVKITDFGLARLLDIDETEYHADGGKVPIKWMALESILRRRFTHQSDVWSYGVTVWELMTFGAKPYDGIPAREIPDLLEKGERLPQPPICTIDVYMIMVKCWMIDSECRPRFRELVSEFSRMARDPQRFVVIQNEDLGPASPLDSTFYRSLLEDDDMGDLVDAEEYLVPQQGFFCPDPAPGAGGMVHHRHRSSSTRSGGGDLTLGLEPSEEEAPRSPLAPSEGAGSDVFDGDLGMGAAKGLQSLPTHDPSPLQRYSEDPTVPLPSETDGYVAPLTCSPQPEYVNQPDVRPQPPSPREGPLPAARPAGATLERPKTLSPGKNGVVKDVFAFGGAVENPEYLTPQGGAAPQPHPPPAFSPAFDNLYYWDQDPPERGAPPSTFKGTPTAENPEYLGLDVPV
Assay [3] can be described thus: reduced viability of SK-BR-3 breast cancer cells – cell-based, 24 h, human, pilot screen (AID 572;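 active = viability at or below 10% of carrier control in both of two separate runs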;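 also: compound exposure lasted between 18 and 24 h rather than exactly 24 h; 100% = carrier-treated control wells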). Conditions: SK-BR-3 viability, CellTiter-Glo luminescence, at 10 µM, stronger effect = lower value. In general terms: ATP-based viability assays read luminescence as a measure of living cells.
Assay [4] is described as follows: HUVEC growth inhibition – cell-based, human, primary screen (AID 575;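 active = viability at or below 30% in both replicate assays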;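 also: 100% = median of untreated cell wells with 0.1% DMSO on each plate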). The note with it: HUVEC proliferation, CellTiter-Glo luminescence, 72 h; at 10 µM; stronger effect = lower value. Put shortly:
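Test system: HUVEC primary cells. Quantity: 1250 endothelial cells in each well. Dosing: single-point 10 µM, DMSO 0.1% final. Incubation: 72 h treatment at 37 °C. Measured by: CTG luminescence. Control set: DMSO cell controls and MePR drug controls. Plate: collagen-coated 384-well format.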

A short description of assay [5]: H69AR cell proliferation blockers – human, duplicate replicates, primary screen (AID 580;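 active = viability at or under a set limit in both replicates, limit being median viability minus 3 SD, cut at about 48% in these data, passing the limit was not always enough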;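 also: 100% = mean luminescence of untreated wells and 0% = no signal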). The note with it: H69AR lung tumor cells viability, ATP luminescence, 72 h; at 10 µM; stronger effect = lower value.
Assay [6] can be described thus: MRP1 drug-resistance reversers in H69AR cells – cell-based, doxorubicin co-treatment, pilot screen (AID 601;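 active = viability loss from added drug above about 55%, and viability with drug at most 40%, in both replicates, limit read from the data, passing the limit was not always enough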). Conditions: CellTiter-Glo, 72 h, at 10 µM; for differential viability (reversal): stronger effect = higher value.
Assay [7] is described as follows: yeast transport mutant growth inhibition pilot in 384-well plates, post-Golgi transport modulator project (AID 636; in the data active = inhibition above about 31%). Conditions: absorbance 615 nm, about 18 h, stronger effect = higher value.
Assay [8] can be described thus: growth suppression of yeast trafficking mutant, preliminary HTS, modulators of trafficking downstream of Golgi apparatus project, 1536-format plate, OD 615 nm (AID 637). The note with it: yeast transport mutant growth, absorbance 615 nm, 18 h; stronger effect = higher value.
[9] abbreviates: H69AR cells + 2 uM doxorubicin, measured here: viability with 2 uM doxorubicin, stronger effect = lower value.
Where [10] appears, read: H69AR cells, compound alone cytotoxicity.

The source made the active and inactive calls. Rule as the data show it, unless noted: active = inhibition above about 30%; inactive = the rest.

What is called viability is a read-out of living cells in per cent, often relative to untreated cells. Usually inhibition stands for the drop in the measured response relative to a control, in per cent. As to `CCOC(=O)NC(=O)CSc1nnnn1-c1ccc(Cl)cc1`, the viability in assay [1] was 86.5%; in assay [3], 86.5% (inactive); in assay [4], 104% (inactive); in assay [5], 106% (inactive); in assay [6] (setting [9]) it was 85.7%; in assay [6] (setting [10]), 106%. Besides, the Her2 level in assay [2] is 94% (inactive). Further, in assay [6] (H69AR cells + 2 uM doxorubicin), the differential viability (reversal) was 20.4% (inactive). For the same compound, the inhibition is -5.2% (inactive) in assay [7] and 0.48% (inactive) in assay [8].

For `CC(C)[C@H](NC(=O)NCc1ccc(Cl)cc1)C(=O)O`, the viability in assay [1] is 86%; in assay [3], 86% (inactive); in assay [4], 89.1% (inactive); in assay [5], 103% (inactive); in assay [6] (setting [9]), 91.9%; in assay [6] (setting [10]) it was 103%. Also, the Her2 level in assay [2] was 77% (inactive). Besides, the differential viability (reversal) in assay [6] (H69AR cells + 2 uM doxorubicin) is 11.2% (inactive). For the same compound, the values for the inhibition in assay [7] and in assay [8] were -4% (inactive) and -4.75% (inactive), respectively.

`COc1ccc(CCNC(=O)CSc2nnc(CNc3ccc(Cl)cc3)o2)cc1OC`: the viability in assay [1] was 112%; in assay [3], 112% (inactive); in assay [4], 60.5% (inactive); in assay [5], 84.3% (inactive); in assay [6] (setting [9]), 90.9%; in assay [6] (setting [10]), 84.3%. In addition, in assay [2], the Her2 level is 89% (inactive). In assay [6] (H69AR cells + 2 uM doxorubicin), the differential viability (reversal) was -6.59% (inactive). Besides, the inhibition in assay [7] is -0.65% (inactive); in assay [8], -4.29% (inactive).

As for `CCOC(=O)N1CCC(NC(=O)C2CCCN2C(=O)OCc2ccccc2)CC1` (stereo not given), the viability in assay [1] was 93%; in assay [3], 93% (inactive); in assay [4], 103% (inactive); in assay [5] it was 90.7% (inactive); in assay [6] (setting [9]), 93%; in assay [6] (setting [10]), 90.7%. Besides, the Her2 level in assay [2] was 106% (inactive). Also, the differential viability (reversal) in assay [6] (H69AR cells + 2 uM doxorubicin) is -2.27% (inactive). For the same compound, the inhibition in assay [7] is 2.89% (inactive); in assay [8] it was -7.1% (inactive).

Take `Oc1ccc(N2CCN(C(c3cccnc3)c3nnnn3Cc3ccccc3)CC2)cc1` (stereo not given): the viability in assay [1] is 85%; in assay [3], 85% (inactive); in assay [4] it was 83.5% (inactive); in assay [5], 90.2% (inactive); in assay [6] (setting [9]), 92.9%; in assay [6] (setting [10]), 90.2%. Moreover, the Her2 level in assay [2] is 92% (inactive). Also, the differential viability (reversal) in assay [6] (H69AR cells + 2 uM doxorubicin) is -2.76% (inactive). For the same compound, the values for the inhibition in assay [7] and in assay [8] were -4.74% (inactive) and -2% (inactive), respectively.

On to `COC(=O)C1C(=O)C2=C(CC1C)NC(=O)CC2c1ccccc1` (stereo not given), for which the viability was 102% in assay [1]; 102% (inactive) in assay [3]; 91.7% (inactive) in assay [4]; 103% (inactive) in assay [5]; 87.9% in assay [6] (setting [9]); 103% in assay [6] (setting [10]). The Her2 level in assay [2] is 97% (inactive). Also, the differential viability (reversal) in assay [6] (H69AR cells + 2 uM doxorubicin) is 15.2% (inactive). The inhibition in assay [7] was -3.55% (inactive); in assay [8], 5.33% (inactive).

As for `CC1CCN(C(=S)c2ccccc2O)CC1`, the viability in assay [1] is 116%; in assay [3], 116% (inactive); in assay [4], 92.8% (inactive); in assay [5] it was 89% (inactive); in assay [6] (setting [9]) it was 89.9%; in assay [6] (setting [10]) it was 89%. Further, the Her2 level in assay [2] was 105% (inactive). Moreover, the differential viability (reversal) in assay [6] (H69AR cells + 2 uM doxorubicin) is -0.9% (inactive). Besides, the inhibition is -5.2% (inactive) in assay [7] and -6.29% (inactive) in assay [8].

Take `O=C(O)CCn1c(SCc2ccccc2)nc2ccccc21`: the viability in assay [1] is 116%; in assay [3], 116% (inactive); in assay [4] it was 112% (inactive); in assay [5] it was 89.3% (inactive); in assay [6] (setting [9]), 77%; in assay [6] (setting [10]), 89.3%. Besides, the Her2 level in assay [2] is 107% (inactive). Also, the differential viability (reversal) in assay [6] (H69AR cells + 2 uM doxorubicin) is 12.2% (inactive). In addition, the inhibition in assay [7] is -5.73% (inactive); in assay [8] it was 5.65% (inactive).

For `COCc1nnc(NC(=O)c2ccc(NC(C)=O)cc2)s1`, the viability in assay [1] is 100%; in assay [3] it was 100% (inactive); in assay [4], 86.4% (inactive); in assay [5], 105% (inactive); in assay [6] (setting [9]) it was 90.2%; in assay [6] (setting [10]) it was 105%. The Her2 level in assay [2] is 102% (inactive). In assay [6] (H69AR cells + 2 uM doxorubicin), the differential viability (reversal) is 14.8% (inactive). The inhibition in assay [7] was 0.13% (inactive); in assay [8], -9.19% (inactive).

As to `CCCCCCC(=O)c1c(C)[nH]c(C(=O)OCC)c1C`, the viability is 98% in assay [1]; 98% (inactive) in assay [3]; 60.2% (inactive) in assay [4]; 92.7% (inactive) in assay [5]; 85.8% in assay [6] (setting [9]); 92.7% in assay [6] (setting [10]). In addition, the Her2 level in assay [2] was 86.5% (inactive). The differential viability (reversal) in assay [6] (H69AR cells + 2 uM doxorubicin) was 6.9% (inactive). For the same compound, the figures for the inhibition in assay [7] and in assay [8] were -5.73% (inactive) and 4.03% (inactive), respectively.

`CCCOc1ccccc1NC(=O)c1ccc(N)cc1`: the viability in assay [1] was 95%; in assay [3], 95% (inactive); in assay [4], 100% (inactive); in assay [5], 98.2% (inactive); in assay [6] (setting [9]), 90.6%; in assay [6] (setting [10]) it was 98.2%. For the same compound, the Her2 level in assay [2] is 84% (inactive). Besides, the differential viability (reversal) in assay [6] (H69AR cells + 2 uM doxorubicin) is 7.58% (inactive). The inhibition in assay [7] is -5.53% (inactive); in assay [8], -2.17% (inactive).

Turning to `Cc1nn(-c2ccccc2)c2c1C(O)n1c(nc3ccccc31)S2` (stereo not given), the viability in assay [1] is 91%; in assay [3], 91% (inactive); in assay [4], 50.9% (inactive); in assay [5], 26.2% (active); in assay [6] (setting [9]), 34.4%; in assay [6] (setting [10]), 26.2%. Further, the Her2 level in assay [2] was 77.5% (inactive). Further, in assay [6] (H69AR cells + 2 uM doxorubicin), the differential viability (reversal) is -8.14% (inactive). Further, the inhibition in assay [7] is -6.85% (inactive); in assay [8], -0.79% (inactive).

`O=C1NCC(COCc2ccccc2)O1` (stereo not given): the viability in assay [1] is 110%; in assay [3], 110% (inactive); in assay [4], 103% (inactive); in assay [5], 108% (inactive); in assay [6] (setting [9]), 89.4%; in assay [6] (setting [10]), 108%. Also, the Her2 level in assay [2] was 96% (inactive). Further, the differential viability (reversal) in assay [6] (H69AR cells + 2 uM doxorubicin) was 18.5% (inactive). For the same compound, the inhibition in assay [7] was -5.6% (inactive); in assay [8], 0% (inactive).

Regarding `CCOC(=O)c1ccc(Oc2nc(NC)nc(OC)n2)cc1`, the viability in assay [1] was 100%; in assay [3], 100% (inactive); in assay [4], 103% (inactive); in assay [5], 104% (inactive); in assay [6] (setting [9]), 98.8%; in assay [6] (setting [10]), 104%. Moreover, the Her2 level in assay [2] is 108% (inactive). The differential viability (reversal) in assay [6] (H69AR cells + 2 uM doxorubicin) was 5.53% (inactive). Also, the inhibition in assay [7] is -1.35% (inactive); in assay [8], -6.67% (inactive).

Regarding `Cc1ccc(-c2cn3cccnc3n2)cc1NC(=O)c1ccc(Br)o1`, the viability in assay [1] is 95.5%; in assay [3] it was 95.5% (inactive); in assay [4], 97.6% (inactive); in assay [5], 88.5% (inactive); in assay [6] (setting [9]) it was 80%; in assay [6] (setting [10]) it was 88.5%. Moreover, the Her2 level in assay [2] is 86.5% (inactive). In addition, the differential viability (reversal) in assay [6] (H69AR cells + 2 uM doxorubicin) was 8.45% (inactive). The inhibition is -0.39% (inactive) in assay [7] and -7.46% (inactive) in assay [8].

`COC(=O)CN(c1ccc(F)cc1)S(=O)(=O)c1ccccc1`: the viability in assay [1] is 91.5%; in assay [3] it was 91.5% (inactive); in assay [4], 122% (inactive); in assay [5], 92.1% (inactive); in assay [6] (setting [9]), 92.8%; in assay [6] (setting [10]), 92.1%. Also, the Her2 level in assay [2] is 109% (inactive). Further, the differential viability (reversal) in assay [6] (H69AR cells + 2 uM doxorubicin) is -0.7% (inactive). Also, the inhibition was 0.13% (inactive) in assay [7] and -3.93% (inactive) in assay [8].
